Assay results reported in ChEMBL document CHEMBL1148893, “Nodulisporic acids D-F: structure, biological activities, and biogenetic relationships” (J Nat Prod, 2004).

Tests used:
[1] = Displacement of [35S]nodulisporic amide from Glutamate gated chloride channel alpha subunit/GABA gated chloride channel subunit Rdl in Drosophila melanogaster head membrane
Procedure, shortened: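 Competition binding against [35S]nodulisporic amide (10 pM ligand) on Drosophila melanogaster head membranes. Compounds prepared as 20 mM DMSO stocks, tested from 10 µM down to 10 pM (0.1 pM for potent ones) in 0.5 log steps, in triplicate. Each compound assayed at least twice; IC50 reported as geometric mean. Where label recovery increased, the highest concentration without "precipitation" is reported instead.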

Ctenocephalides felis = test: Insecticidal activity against Ctenocephalides felis by artificial membrane feeding assay; assay type: functional
Procedure, shortened: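 Ex-vivo artificial membrane feeding assay, 20-25 cat fleas per titration level; compounds dissolved or suspended in bovine blood fed to fleas. LD90 taken as the concentration killing >90% of fleas.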

For `C=C(C)[C@H]1Cc2c3c(cc4c5c(n1c24)[C@@]1(C)[C@@H](CC[C@@H]2[C@]1(C)CC[C@]1(O)O[C@H](/C=C(\C)C(=O)O)C[C@@]21C)C5)C1=CC(C)(C)OC(C)(C)[C@H]1[C@@H]3O` [NODULISPORIC ACID B1], the IC50 [1] was 121 nM and the LD90 (Ctenocephalides felis) was over 147.7 µM.
Work on `C=C(C)[C@H]1C(=O)c2c3c(cc4c5c(n1c24)[C@@]1(C)[C@@H](CC[C@H]2[C@](C)(/C=C/C=C(\C)C(=O)OC)[C@@H](O)CC[C@@]21C)C5)C1=CC(C)(C)OC(C)(C)[C@H]1[C@@H]3O` yielded an IC50 [1] of 0.43 nM and an LD90 (Ctenocephalides felis) of 14.4 µM.
In the case of `C=C(C)[C@H]1C(=O)c2c3c(cc4c5c(n1c24)[C@@]1(C)[C@@H](CC[C@@H]2[C@]1(C)CC[C@]1(O)O[C@H]([C@H](O)[C@H](C)C(=O)O)C[C@@]21C)C5)C1=CC(C)(C)OC(C)(C)[C@H]1[C@@H]3O` [NODULISPORIC ACID A12], the IC50 [1] is reported as 70 nM and the LD90 (Ctenocephalides felis) is reported as 14 µM.
Molecule `C=C(C)[C@H]1C(=O)c2c3c(cc4c5c(n1c24)[C@@]1(C)[C@@H](CC[C@H]2[C@](C)(CC/C=C(\C)C(=O)O)[C@@H](O)CC[C@@]21C)C5)C1=CC(C)(C)OC(C)(C)[C@H]1[C@@H]3O` [NODULISPORIC ACID A4] has an IC50 [1] of 2.4 nM and an LD90 (Ctenocephalides felis) of 14.7 µM.
Work on `COC(=O)/C(C)=C/C=C/[C@]1(C)[C@@H](O)CC[C@@]2(C)[C@H]1CC[C@H]1Cc3c([nH]c4cc5c(cc34)C3=CC(C)(C)OC(C)(C)[C@H]3C5)[C@@]12C` [NODULISPORIC ACID D METHYL ESTER] yielded an IC50 [1] of over 100 nM.
Work on `COC(=O)/C(C)=C/CC[C@]1(C)[C@@H](O)CC[C@@]2(C)[C@H]1CC[C@H]1Cc3c([nH]c4cc(CC=C(C)C)c(CC=C(C)C)cc34)[C@@]12C` yielded an IC50 [1] of over 100 nM.
With `C=C(C)[C@H]1C(=O)c2c3c(cc4c5c(n1c24)[C@@]1(C)[C@@H](CC[C@@H]2[C@]1(C)CC[C@]1(O)O[C@H](/C=C(\C)C(=O)O)C[C@@]21C)C5)C1=CC(C)(C)OC(C)(C)[C@H]1[C@@H]3O` [NODULISPORIC ACID A1] the IC50 [1] was 10.5 nM and the LD90 (Ctenocephalides felis) was 7.3 µM.
For `COC(=O)[C@@H](C)[C@@H](O)[C@@H]1C[C@@]2(C)[C@@H]3CC[C@H]4Cc5c([nH]c6cc7c(cc56)C5=CC(C)(C)OC(C)(C)[C@H]5C7)[C@]4(C)[C@@]3(C)CC[C@]2(O)O1` [NODULISPORIC ACID D2 METHYL ESTER], the IC50 [1] was over 10000 nM.
Molecule `C/C(=C\[C@@H]1C[C@@]2(C)[C@@H]3CC[C@H]4Cc5c([nH]c6cc7c(cc56)C5=CC(C)(C)OC(C)(C)[C@H]5C7)[C@]4(C)[C@@]3(C)CC[C@]2(O)O1)C(=O)O` [NODULISPORIC ACID D1] has an IC50 [1] of over 10000 nM.
In the case of `C=C(C)[C@H]1C(=O)c2c3c(cc4c5c(n1c24)[C@@]1(C)[C@@H](CC[C@H]2[C@](C)(CC/C=C(\C)C(=O)O)[C@@H](O)CC[C@@]21C)C5)C1=CC(C)(C)OC(C)(C)C1=C3`, the IC50 [1] is reported as 23 nM and the LD90 (Ctenocephalides felis) is reported as over 15.1 µM.
`C=C(C)[C@H]1Cc2c3c(cc4c5c(n1c24)[C@@]1(C)[C@@H](CC[C@H]2[C@](C)(/C=C/C=C(\C)C(=O)OC)[C@@H](O)CC[C@@]21C)C5)C1=CC(C)(C)OC(C)(C)[C@H]1[C@@H]3O` gave an IC50 [1] of 2.6 nM and an LD90 (Ctenocephalides felis) of 147.1 µM.
Work on `CC(C)=CCc1c2c(cc3c4c([nH]c13)[C@@]1(C)[C@@H](CC[C@@H]3[C@]1(C)CC[C@]1(O)O[C@H]([C@H](O)[C@H](C)C(=O)O)C[C@@]31C)C4)C1=CC(C)(C)OC(C)(C)[C@H]1[C@@H]2O` [NODULISPORIC ACID C2] yielded an IC50 [1] of 71.5 nM and an LD90 (Ctenocephalides felis) of over 142.5 µM.
`CC(C)=CCc1c2c(cc3c4c([nH]c13)[C@@]1(C)[C@@H](CC[C@H]3[C@](C)(/C=C/C=C(\C)C(=O)O)[C@@H](O)CC[C@@]31C)C4)C1=CC(C)(C)OC(C)(C)[C@H]1[C@@H]2O` [NODULISPORIC ACID C] showed an IC50 [1] of 5.2 nM and an LD90 (Ctenocephalides felis) of 15 µM.
For `C/C(=C\C=C\[C@]1(C)[C@@H](O)CC[C@@]2(C)[C@H]1CC[C@H]1Cc3c([nH]c4cc5c(cc34)C3=CC(C)(C)OC(C)(C)[C@H]3C5)[C@@]12C)C(=O)O` [NODULISPORIC ACID], the IC50 [1] was over 1000 nM and the LD90 (Ctenocephalides felis) was 92.6 µM.
Work on `CC(C)=CCc1c2c(cc3c4c([nH]c13)[C@@]1(C)[C@@H](CC[C@H]3[C@](C)(CC/C=C(\C)C(=O)O)[C@@H](O)CC[C@@]31C)C4)C1=CC(C)(C)OC(C)(C)C1=C2` yielded an IC50 [1] of over 100 nM and an LD90 (Ctenocephalides felis) of 15.3 µM.
Work on `COC(=O)/C(C)=C/[C@@H]1C[C@@]2(C)[C@@H]3CC[C@H]4Cc5c([nH]c6cc7c(cc56)C5=CC(C)(C)OC(C)(C)[C@H]5C7)[C@]4(C)[C@@]3(C)CC[C@]2(O)O1` [NODULISPORIC ACID D1 METHYL ESTER] yielded an IC50 [1] of over 100 nM.
For `C=C(C)[C@H]1Cc2c3c(cc4c5c(n1c24)[C@@]1(C)[C@@H](CC[C@@H]2[C@]1(C)CC[C@]1(O)O[C@H]([C@H](O)[C@H](C)C(=O)O)C[C@@]21C)C5)C1=CC(C)(C)OC(C)(C)[C@H]1[C@@H]3O` [NODULISPORIC ACID B2], the IC50 [1] was 101 nM and the LD90 (Ctenocephalides felis) was over 142.9 µM.
Molecule `C[C@H](C(=O)O)[C@@H](O)[C@@H]1C[C@@]2(C)[C@@H]3CC[C@H]4Cc5c([nH]c6cc7c(cc56)C5=CC(C)(C)OC(C)(C)[C@H]5C7)[C@]4(C)[C@@]3(C)CC[C@]2(O)O1` [NODULISPORIC ACID D2] has an IC50 [1] of 22.1 nM.
For `CC(C)=CCc1c2c(cc3c4c([nH]c13)[C@@]1(C)[C@@H](CC[C@@H]3[C@]1(C)CC[C@]1(O)O[C@H](/C=C(\C)C(=O)O)C[C@@]31C)C4)C1=CC(C)(C)OC(C)(C)[C@H]1[C@@H]2O` [NODULISPORIC ACID C1], the IC50 [1] was 52.3 nM and the LD90 (Ctenocephalides felis) was over 146.2 µM.
Work on `CC(C)=CCc1cc2[nH]c3c(c2cc1CC=C(C)C)C[C@@H]1CC[C@H]2[C@](C)(CC/C=C(\C)C(=O)O)[C@@H](O)CC[C@]2(C)[C@@]31C` yielded an IC50 [1] of 2140 nM.
In the case of `C/C(=C\CC[C@]1(C)[C@@H](O)CC[C@@]2(C)[C@H]1CC[C@H]1Cc3c([nH]c4ccccc34)[C@@]12C)C(=O)O` [NODULISPORIC ACID F], the IC50 [1] is reported as over 10000 nM and the LD90 (Ctenocephalides felis) is reported as 45.9 µM.
In the case of `C=C(C)[C@H]1Cc2c3c(cc4c5c(n1c24)[C@@]1(C)[C@@H](CC[C@H]2[C@](C)(/C=C/C=C(\C)C(=O)O)[C@@H](O)CC[C@@]21C)C5)C1=CC(C)(C)OC(C)(C)[C@H]1[C@@H]3O` [NODULISPORIC ACIDS B], the IC50 [1] is reported as 17.4 nM and the LD90 (Ctenocephalides felis) is reported as 150 µM.
In the case of `C/C(=C\C=C\[C@]1(C)C(=O)CC[C@@]2(C)[C@H]1CC[C@H]1Cc3c([nH]c4cc5c(cc34)C3=CC(C)(C)OC(C)(C)[C@H]3C5)[C@@]12C)C(=O)O` [NODULISPORIC ACID D3], the IC50 [1] is reported as over 1000 nM.
`C=C(C)[C@H]1C(=O)c2c3c(cc4c5c(n1c24)[C@@]1(C)C(CC[C@H]2[C@](C)(/C=C/C=C(\C)C(=O)O)[C@@H](O)CC[C@@]21C)C5)C1=CC(C)(C)OC(C)(C)C1[C@@H]3O` (stereo not given in full) [NOD ACID A] gave an IC50 [1] of 0.27 nM and an LD90 (Ctenocephalides felis) of 1.5 µM.
